# Bioassay records as filed in PubChem.
# The list is not random: actives were taken first. Their share in the collection is about 3.4%.
# MEKK2wt PB1 HTS – raises or lowers MEK5 binding to wildtype human MEKK2 PB1 domain. Q9Y2U5. bead flow cytometry, Alexa488-MEK5 binding to MEKK2 WT; actives lie on both sides. binding response (% of control), % at 10 µM. hit rate 1.1% among 290,000; in the data active = binding response below about 67% or above about 130%
# VIM-2 inhibitor – blocks Pseudomonas aeruginosa VIM-2 metallo-beta-lactamase | purified VIM-2, nitrocefin hydrolysis, epi-absorbance fluorescence | inhibition, % at 5.6 µM | hit rate 0.89% among 290,000 | AID 1527;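 active = inhibition above the mean of all tested compounds plus 3 SD, cutoff set per screening run, cut at about 7.5% in these data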;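 note: red hydrolysis product quenches plate fluorescence so inhibitors raise well fluorescence; 0% = enzyme with DMSO and 100% = DMSO without enzyme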
# MEKK2 mut-MEK5 – signal of MEK5 binding to mutant human MEKK2 PB1 domain | hit rate 0.35% among 290,000 | percent response, % at 10 µM | bead flow cytometry, Alexa488-MEK5 binding to MEKK2 mutant; in the data active = percent response above about 24%, passing the limit was not always enough
# IMP-1 inh-1 – inhibitors of Pseudomonas aeruginosa IMP-1 metallo-beta-lactamase | purified IMP-1, nitrocefin hydrolysis, epi-absorbance fluorescence | inhibition, % at 5.6 µM | hit rate 0.45% among 290,000;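 active = inhibition above the mean plus 3 SD of all compounds in the same screening run, cut at about 4.5% in these data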;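 note: 0% = IMP-1 with DMSO and 100% = DMSO wells lacking enzyme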
#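 Assay system: purified recombinant IMP-1 beta-lactamase. Input: IMP-1 0.2 nM before substrate addition. Buffer or medium: Zinc- and detergent-supplemented HEPES buffer, pH 7.1. Schedule: 25 °C, 15 min preincubation, 25 min reaction. Signal: Epi-absorbance fluorescence, 480 nm excitation, 530 nm emission. Evaluation: percent inhibition from optical density relative to buffer-blank wells.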
# MEKK3 PB1 HTS – MEKK3-MEK5 PB1 interaction, increase or decrease | AID 1529 | hit rate 1.4% among 290,000 | binding response (% of control), % at 10 µM | bead-based flow cytometry, Alexa488-MEK5 binding to MEKK3; actives lie on both sides; 0 = blocked by unlabeled MEK5, 100 = vehicle;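 active = binding response more than 3 SD above or below the average of its plate-row segment, actives on both sides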;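 note: Alexa488 bead fluorescence after subtracting the streptavidin-only scavenger bead signal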
# Target sequence (Q99759 whole entry, looked up): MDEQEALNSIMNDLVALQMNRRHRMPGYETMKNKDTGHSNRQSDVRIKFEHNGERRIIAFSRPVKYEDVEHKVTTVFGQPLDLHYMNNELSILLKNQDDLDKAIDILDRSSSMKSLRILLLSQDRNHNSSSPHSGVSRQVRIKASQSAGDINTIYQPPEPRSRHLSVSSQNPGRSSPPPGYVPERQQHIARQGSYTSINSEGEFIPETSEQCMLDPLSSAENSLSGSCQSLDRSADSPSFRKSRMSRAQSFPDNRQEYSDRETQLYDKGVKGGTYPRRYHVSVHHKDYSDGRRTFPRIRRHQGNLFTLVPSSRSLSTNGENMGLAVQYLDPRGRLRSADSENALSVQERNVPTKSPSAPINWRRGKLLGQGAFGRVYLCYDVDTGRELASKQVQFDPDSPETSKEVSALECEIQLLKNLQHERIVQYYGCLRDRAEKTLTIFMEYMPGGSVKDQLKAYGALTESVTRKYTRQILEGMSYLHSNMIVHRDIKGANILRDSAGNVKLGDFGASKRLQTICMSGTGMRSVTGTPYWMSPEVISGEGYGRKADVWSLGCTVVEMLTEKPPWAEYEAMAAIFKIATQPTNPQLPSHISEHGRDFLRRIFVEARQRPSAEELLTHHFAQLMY
# IMP-1 inh-2 – blocks IMP-1 metallo-beta-lactamase in VIM-2 selectivity screen. shares compounds with VIM-2 inhibitor. purified IMP-1, nitrocefin hydrolysis, epi-absorbance fluorescence. inhibition, % at 5.6 µM. 1,300 tested, under 10 active; call rule not given here;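 note: 0% = enzyme with vehicle and 100% = vehicle without enzyme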
# VIM-2 FRET inh – VIM-2 FRET inhibition, artifact counter-screen. shares compounds with VIM-2 inhibitor. purified VIM-2, CCF2 FRET substrate hydrolysis. inhibition, % at 5.6 µM. hit rate 23% among 1,300. AID 1857;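 active = inhibition above the mean of all tested compounds plus 3 SD, cut at about 19% in these data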;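 note: 0% = VIM-2 plus DMSO and 100% = no enzyme wells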
# TEM-1 counter – TEM-1 inhibition, counter-screen for VIM-2 inhibitors | inhibition, % at 5.6 µM | Purified TEM-1, nitrocefin hydrolysis, epi-absorbance fluorescence | shares compounds with VIM-2 inhibitor | hit rate 3% among 1,300;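 active = inhibition above that campaign's mean inhibition plus 3 SD, cut at about 0.46% in these data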;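 note: 0% = TEM-1 with DMSO and 100% = TEM-1 with 100 µM potassium clavulanate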
# VIM-2 inh conf – confirmation of P. aeruginosa VIM-2 metallo-beta-lactamase inhibitors. hit rate 96% among 1,300. purified VIM-2, nitrocefin hydrolysis, epi-absorbance. inhibition, % at 5.6 µM. shares compounds with VIM-2 inhibitor;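 active = inhibition of the VIM-2 beta-lactamase enzyme above about 11% from the earlier first-round screen, limit read from the data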;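 note: 0% = VIM-2 with DMSO and 100% = buffer wells without enzyme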
# Starred values were filed as active, the others as inactive; / = not tested or not shown.
SMILES,MEKK2wt PB1 HTS,VIM-2 inhibitor,MEKK2 mut-MEK5,IMP-1 inh-1,MEKK3 PB1 HTS,IMP-1 inh-2,VIM-2 FRET inh,TEM-1 counter,VIM-2 inh conf
Cc1nn(Cc2ccccc2)c(=O)c2nn(-c3ccc(Cl)cc3)c(C)c12,97,-2,1,-1,99,/,/,/,/
CSc1ccc(-c2sc(Nc3cccc4ccccc34)n[n+]2-c2ccccc2)cc1,129,-2,23,-1,105,/,/,/,/
Cc1ccc(-c2n[nH]c(=S)n2-c2ccccc2)cc1,86,13*,2,-3,86,-4,35*,-8,23*
COc1ccc(C(=O)CSc2nnc(CCc3ccccc3)n2-c2ccccc2)cc1,94,-5,3,-3,96,/,/,/,/
C#CCOCCOCCOCCNc1nc(N2CCN(C(=O)C([C@@H](C)CC)n3cc(C(N)Cc4ccc(O)cc4)nn3)CC2)nc(N2CCN(C(=O)[C@H](CCC(=O)O)n3cc(C(N)CC(C)C)nn3)CC2)n1 (stereo partly drawn),99,-3,6,-4,100,/,/,/,/
CC(Oc1ccc2ccc(=O)oc2c1)C(=O)NCCCn1ccnc1 (stereo not drawn),103,0,1,-1,102,/,/,/,/
Cc1c(OCC(=O)N2CCC(C(N)=O)CC2)ccc2c1oc(=O)c1ccccc12,106,23*,6,-4,105,-4,-1,-12,31*
Cc1ccc2oc(=O)c3cc(C(=O)N4CCN(C)CC4)sc3c2c1,67,13*,-15,-1,69,-4,4,-9,20*
CC1CCN(Cc2cc(=O)oc3cc4c(cc23)CCCC4)CC1,101,-1,-5,0,101,/,/,/,/
CC(=O)Nc1ccc(NC(=O)C2CC(=O)N=C(N)S2)cc1 (stereo not drawn),/,-6,/,-5,/,/,/,/,/
O=C(O)C/C(=C\c1cc(Cl)c2c(c1)OCO2)c1nc2ccccc2s1,98,14*,-2,1,99,0,40*,-5,23*
C=CCN(CC=C)Cc1c(O)ccc2c1oc(=O)c1ccccc12,90,17*,-9,-2,91,-3,-21,-5,44*
Cc1nc2ccc(NC(=O)N3CCSCC3)cc2nc1C,101,16*,4,-4,104,-3,3,-6,4
COc1ccc(N(CC(=O)Nc2cccc(C)c2C)S(=O)(=O)c2c(C)[nH]c(=O)[nH]c2=O)cc1,106,-1,9,-2,111,/,/,/,/
Cc1cccn2c(=O)c3cc(C(=O)NC4CCS(=O)(=O)C4)sc3nc12 (stereo not drawn),/,15*,/,-4,/,-3,0,-5,24*
COc1ccc2cc3c(N)nn(C(=O)c4ccc(Cl)c([N+](=O)[O-])c4)c3nc2c1,89,0,-2,0,104,/,/,/,/
CCc1c(C)c(C#N)c2nc3ccccc3n2c1NC,109,14*,15,-3,112,-4,1,-7,21*
CCOC(=O)c1cnc2c(CC)cccc2c1NCCN1CCOCC1,107,14*,9,-2,106,-3,1,-6,24*
Cc1n[nH]c(C)c1N1C(=O)c2cccc3cc(Br)cc(c23)C1=O,98,15*,0,-2,96,-2,-5,-5,26*
CN(C)CCCN(C(=O)C1COc2ccccc2O1)c1nc2ccc(F)cc2s1 (stereo not drawn),129,-2,0,1,97,/,/,/,/
O=C(C1CCC1)N1CCN(Cc2ccccc2)CC1,106,-2,4,-2,103,/,/,/,/
